MrgX1 antagonist = human MrgX1 receptor antagonism, primary screen | Q96LB2 | MRGX1-HEK293 calcium flux, Fluo-4, BAM8-22 antagonism; hits give low values | B-score at 10 µM | 310,000 compounds, 1.3% hits | AID 588676;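 active = calcium-response B-score plate-corrected more than 3 library SD below zero, starting fluorescence within 5 deviations, no agonist response on first addition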;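 also: peak minus trough fluorescence over baseline after final BAM8-22 challenge near maximal dose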
Target sequence (Q96LB2 whole entry, looked up): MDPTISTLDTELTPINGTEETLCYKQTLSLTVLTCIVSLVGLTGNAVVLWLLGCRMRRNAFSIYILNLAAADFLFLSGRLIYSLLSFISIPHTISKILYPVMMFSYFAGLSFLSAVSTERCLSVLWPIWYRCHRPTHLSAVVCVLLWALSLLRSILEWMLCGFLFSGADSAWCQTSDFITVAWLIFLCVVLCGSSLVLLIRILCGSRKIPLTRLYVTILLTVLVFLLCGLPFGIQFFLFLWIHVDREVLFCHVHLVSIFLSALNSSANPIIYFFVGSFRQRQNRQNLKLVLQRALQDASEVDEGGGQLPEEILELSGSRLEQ
MrgX1 PAM = human MrgX1 positive allosteric modulation, primary screen; MrgX1-HEK293, Fluo-4 calcium flux, FDSS; hits give high values; B-score at 10 µM; 310,000 compounds, 0.63% hits;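 active = plate-corrected calcium response at least 3 library SD above typical, normal starting fluorescence, not activating the receptor alone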;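 also: compound read alongside a low EC10 to EC30 dose of BAM8-22 agonist; peak minus trough fluorescence over baseline measured at the second addition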
RGS4 act = potentiators or activators of RGS4; B-score at 10 µM; 310,000 compounds, 0.92% hits; HEK293 M3R/inducible RGS4, carbachol calcium flux Fluo4; hits give low values;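 active = B-score of the integrated calcium signal more than 4 SD below the library mean, with starting fluorescence not abnormally high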;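 also: negative B-score means reduced calcium response which marks RGS4 activation or potentiation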
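Assay system: HEK293 FlpIn-TREx cells, stable M3R, doxycycline-inducible RGS4 / Probe or stimulus: carbachol, ECmax concentration / Times: overnight RGS4 induction, 30 min dye load 37 °C, 20 min compound RT / Signal: kinetic calcium fluorescence imaging with Fluo4-AM dye, 2 µM / Measure: Agonist-evoked peak-minus-minimum fluorescence over baseline, integrated ratio, B score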
RGS4 block = human RGS4 inhibition | HEK293 M3R/RGS4 inducible, Fluo-4 calcium flux; hits give high values; triggered by carbachol at its EC20 | B-score at 10 µM | 310,000 compounds, 0.45% hits | AID 463165;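 active = B-score, a plate-corrected calcium signal, over three deviations above library mean, with baseline fluorescence within five deviations of library mean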;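 also: RGS4 expression induced by doxycycline in cells with stable M3 receptor; B-score is computed from the integrated fluorescence ratio over baseline after carbachol; higher B-score means a larger calcium signal and so more RGS4 inhibition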
Target sequence (P49798 whole entry, looked up): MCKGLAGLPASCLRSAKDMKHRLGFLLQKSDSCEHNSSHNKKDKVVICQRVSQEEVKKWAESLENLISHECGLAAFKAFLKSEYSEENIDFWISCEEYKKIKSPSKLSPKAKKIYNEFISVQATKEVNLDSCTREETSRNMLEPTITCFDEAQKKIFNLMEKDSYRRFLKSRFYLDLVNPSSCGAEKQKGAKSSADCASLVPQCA
MrgX1 ag = activates human MrgX1 receptor signaling; 310,000 compounds, 0.44% hits; AID 588627; Q96LB2; B-score at 10 µM; MrgX1-HEK293 cells, Fluo-4 calcium fluorescence, agonist mode; hits give high values;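 active = calcium response B-score plate-corrected fluorescence ratio at least 3 library SD, with starting fluorescence B-score inside 5 SD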
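Assay system: MrgX1-expressing HEK293 cells / Amount: fifteen thousand cells per well / Doses: test compound in the initial addition of three / Timing: cells plated overnight, dye loaded 0.5 h 37 °C, 0.5 h room temperature / Technique: kinetic calcium dye fluorescence, Fluo-4 NW / Control set: positive and negative controls per plate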
MrgX1 antag conf = human MrgX1 receptor antagonism, re-confirmation screen; shares compounds with MrgX1 antagonist; MrgX1-HEK293, BAM8-22 calcium flux, Fluo-4; hits give low values; remaining BAM8-22 calcium response % of control (hits give low values), % at 10 µM; 2,300 compounds, 19% hits; AID 602420;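 active = remaining agonist calcium response no higher than 100% minus 3 SD of agonist-only control wells, with starting fluorescence near control levels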;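 also: agonist BAM8-22 given at a near maximal EC90 to ECmax level; peak minus minimum fluorescence divided by baseline after agonist addition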
HEK293 Ca flux = counter-screen for MrgX1 antagonists: effect in parental HEK293 cells; shares compounds with MrgX1 antagonist; Fluo-4 calcium fluorescence, FDSS; fluorescence ratio F(max-min)/F0 at 10 µM; 4,000 compounds, 2% hits;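 active = duplicate-averaged calcium fluorescence ratio at least three times the standard deviation of buffer wells, a nonspecific response in parental cells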
HEK293 Ca counter = activity in parental HEK293 cells without MrgX1. shares compounds with MrgX1 antagonist. parental HEK293 calcium flux, Fluo-4 fluorescence ratio; hits give high values. AID 624114. 4,000 compounds, 0.4% hits. fluorescence ratio F(max-min)/F0 at 10 µM;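 active = calcium fluorescence ratio, averaged over duplicates, at least 3 SD of the buffer-well ratio, meaning a nonspecific response in receptor-free cells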;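 also: untransfected parental HEK293 lacking MrgX1 used as counterscreen for MrgX1 allosteric activators; fluorescence change taken during the second addition on a kinetic imager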
HEK293 Ca cntr2 = counter-screen for MrgX1 activators: effect in parental HEK293 cells; shares compounds with MrgX1 antagonist; Fluo-4 calcium fluorescence (FDSS); hits give high values; fluorescence ratio F(max-min)/F0 at 10 µM; 4,000 compounds, 8.7% hits;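 active = calcium fluorescence ratio at least three times the spread of buffer wells, meaning a non-specific response in parental cells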
An asterisk follows results filed as active; i = inactive; . = no result shown. An excerpt weighted towards active compounds, which were near 3.5% of everything screened.

SMILES	MrgX1 antagonist	MrgX1 PAM	RGS4 act	RGS4 block	MrgX1 ag	MrgX1 antag conf	HEK293 Ca flux	HEK293 Ca counter	HEK293 Ca cntr2
COc1ccc(N=Cc2ccc(-c3ccccc3)o2)cc1	-6*	i	i	i	i	i	i	i	i
COc1ccc(OC)c(Nc2nc3nonc3nc2N2CCCC(C)C2)c1 (stereo unspecified)	-5.5*	i	i	i	i	i	i	i	i
Fc1ccccc1NC(=S)Nc1ccc(Br)cc1	-6.1*	i	i	i	i	71%*	i	i	i
Cc1ccccc1N(C(=O)Cc1c[nH]c2ccccc12)C(C(=O)NC1CCCCC1)c1ccco1 (stereo unspecified)	-16*	i	i	i	i	i	i	i	i
Clc1ccc(NCc2ccsc2)cc1	i	i	i	i	i	.	.	.	.
COC(=O)CSc1nc2c(c(-c3ccc(C)o3)c1C#N)CCCC2	-6.9*	i	i	i	i	i	i	i	i
COc1ccc(CNC(=O)CN(C(=O)CCC(=O)Nc2ccccn2)c2ccc3c(c2)OCO3)cc1	i	i	i	i	i	.	.	.	.
COc1ccccc1OCCOc1ccc(/C=C2\C(=N)N3N=C(S(C)(=O)=O)SC3=NC2=O)cc1	i	i	i	i	i	.	.	.	.
Cc1c(NS(=O)(=O)c2cccc(C(=O)O)c2)c(=O)n(-c2ccccc2)n1C	i	i	i	i	i	.	.	.	.
COc1ccc(-c2noc(CN(C(=O)c3cccs3)C(C)C)n2)cc1	-4.8*	i	i	i	i	i	i	i	i
CC(=O)Nc1ccc2c(c1)CCCC2=O	-4.6*	i	i	i	i	77%*	i	i	i
CN(C)CCCN(C(=O)c1ccc(S(=O)(=O)N(C)C2CCCCC2)cc1)c1nc2ccc(F)cc2s1	i	i	i	i	i	.	.	.	.
Cc1ccc(C(=O)Nc2nccs2)cc1	-5.3*	i	i	i	i	i	i	i	i
CC/C(CC(C)(C)c1ccccc1)=N\O	i	i	i	i	i	.	.	.	.
O=C(NN1C(=O)/C(=C/c2ccc(O)cc2)SC1=S)c1cccc(O)c1	i	i	i	i	i	.	.	.	.
COc1ccc(N(CC(=O)NC2CCCCC2C)S(=O)(=O)c2c(C)nn(C)c2C)cc1 (stereo unspecified)	i	i	i	i	i	.	.	.	.
COc1cccc(CN(C)C(=S)Nc2cccc(C)c2)c1	-4.9*	i	i	i	i	i	i	i	i
O=C(CSc1nnc(CNC(=O)c2ccc(F)cc2)o1)NCc1ccc2c(c1)OCO2	-7.6*	i	i	i	i	i	i	i	i
Cc1[nH]c(=O)nc(SCc2cccc(Cl)c2)c1C#N	i	i	i	i	i	.	.	.	.
CN(Cc1c(F)cccc1Cl)C(=O)c1ccc(NC(=O)CC2SC(N3CCCC3)=NC2=O)cc1 (stereo unspecified)	i	i	i	i	i	.	.	.	.
COc1ccc(CC(NC(C)=O)C(=O)NC2CCN(C(=O)C3CCCCC3)CC2)cc1OC (stereo unspecified)	i	i	i	i	i	.	.	.	.
CC1=Nc2ccccc2/C1=C/c1nc(-c2ccc(C)s2)oc1O	-6.1*	i	i	i	i	57%*	i	i	i
CN(C(=O)CC1C(=O)NCCN1Cc1cccc(F)c1F)C1CC(C)(C)NC(C)(C)C1 (stereo unspecified)	i	i	i	i	i	.	.	.	.
CC(OC(=O)COc1cccc2c1OC(C)(C)C2)C(=O)Nc1ccc(S(N)(=O)=O)cc1 (stereo unspecified)	-5.4*	i	i	i	i	i	i	i	i
CCCCn1c(SCC(=O)Nc2cc(C)on2)nc2c1c(=O)n(C)c(=O)n2C	i	i	i	i	i	.	.	.	.
SMILES	MrgX1 antagonist	MrgX1 PAM	RGS4 act	RGS4 block	MrgX1 ag	MrgX1 antag conf	HEK293 Ca flux	HEK293 Ca counter	HEK293 Ca cntr2
Cc1occc1C(=O)Nc1sc2c(c1C(N)=O)CCCCC2	-6.5*	i	i	i	i	i	i	i	i
OC(CCN1CCCC1)(c1ccccc1)C1CCCCC1 (stereo unspecified)	i	i	i	i	i	.	.	.	.
CON(C)c1nc(C2CCCCC2)c2cc(C)ccc2n1	i	i	i	i	i	.	.	.	.
COc1cccc(OC)c1C(=O)Nc1ccncc1	i	i	i	i	i	.	.	.	.
O=S(=O)(NCCc1csc(-c2cccnc2)n1)c1ccc(Cl)s1	-4.9*	i	i	i	i	79%*	i	i	i
Cc1ccc(/C=C/C(=O)c2ccc(O)cc2)cc1	i	i	i	i	i	.	.	.	.
COC(=O)c1ccc(CC(=O)c2nc3ccccc3s2)cc1	i	i	i	i	i	.	.	.	.
Oc1ccc(C(=S)N2CCCCC2)cc1	-4.8*	i	i	i	i	i	i	i	i
COc1ccc(-c2csc(NC(=O)c3cc(C)oc3C)n2)cc1OC	-4.9*	i	i	i	i	71%*	i	i	i
O=C1CCCC2=C1Sc1ccccc1N2	-4.8*	i	i	i	i	i	i	i	i
COC(=O)C(Cc1ccccc1)NC(=O)c1cc(=O)[nH]c2ccccc12 (stereo unspecified)	-4.7*	i	i	i	i	i	i	i	i
COc1ccc(NC(=O)c2ccccc2NS(C)(=O)=O)cc1OC	i	i	i	i	i	.	.	.	.
CC(=O)c1ccc(S(=O)(=O)Oc2ccc(-c3ccc(C(=O)O)cc3)cc2)cc1	i	i	i	i	i	.	.	.	.
Cc1ccc(S(=O)(=O)N2CCCC2C(=O)NC2CCCCC2)cc1 (stereo unspecified)	-14*	i	i	i	i	i	i	i	i
